“Also recorded” adds a separate entry of the source.
Columns and labels:
I-A^b = target: T1, I-A^b (Mus musculus, UniProt P14434+P14483); experiment: MHC binding assay, inhibition of radiolabeled peptide binding, I-A^b
T1 sequence (P14434 24-256): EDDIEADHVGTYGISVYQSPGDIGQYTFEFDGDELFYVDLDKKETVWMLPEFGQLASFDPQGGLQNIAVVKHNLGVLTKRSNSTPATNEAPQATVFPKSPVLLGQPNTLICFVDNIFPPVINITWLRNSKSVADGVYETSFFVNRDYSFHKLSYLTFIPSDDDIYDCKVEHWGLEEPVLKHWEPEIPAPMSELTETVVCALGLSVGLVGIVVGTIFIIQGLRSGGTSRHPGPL
T1 sequence (P14483 28-265): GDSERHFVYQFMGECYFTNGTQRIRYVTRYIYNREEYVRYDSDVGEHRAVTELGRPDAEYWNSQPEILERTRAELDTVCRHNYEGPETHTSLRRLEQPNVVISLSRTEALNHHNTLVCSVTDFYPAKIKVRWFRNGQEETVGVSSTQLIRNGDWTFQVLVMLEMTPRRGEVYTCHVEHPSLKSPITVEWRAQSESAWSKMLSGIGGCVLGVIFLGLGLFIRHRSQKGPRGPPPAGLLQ
Summary of the method: (§1)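 Class II MHC affinity-purified from mouse B cell lymphoma LB27.4. Complexes captured on Y3JP antibody-coated plates; bound cpm counted by microscintillation. Six peptide concentrations over a 100,000-fold range, ≥3 independent experiments. IC50 is the concentration giving 50% probe inhibition; unlabeled probe is the positive control.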

I-A^d = target: T2, I-A^d (Mus musculus, UniProt P01921+P04228); experiment: MHC binding assay, inhibition of radiolabeled peptide binding, I-A^d
T2 sequence (P04228 24-256): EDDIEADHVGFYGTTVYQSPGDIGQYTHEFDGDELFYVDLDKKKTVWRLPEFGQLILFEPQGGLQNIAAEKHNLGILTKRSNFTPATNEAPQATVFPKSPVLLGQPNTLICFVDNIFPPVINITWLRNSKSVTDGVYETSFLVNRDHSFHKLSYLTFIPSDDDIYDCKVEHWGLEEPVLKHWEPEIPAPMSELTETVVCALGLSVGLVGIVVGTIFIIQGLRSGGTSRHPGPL
T2 sequence (P01921 28-265): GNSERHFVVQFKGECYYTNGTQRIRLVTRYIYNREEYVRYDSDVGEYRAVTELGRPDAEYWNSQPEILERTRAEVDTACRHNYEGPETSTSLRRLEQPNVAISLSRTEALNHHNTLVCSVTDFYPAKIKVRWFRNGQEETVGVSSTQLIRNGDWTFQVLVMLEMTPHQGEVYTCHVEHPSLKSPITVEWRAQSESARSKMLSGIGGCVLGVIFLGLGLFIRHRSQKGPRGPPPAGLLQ
Summary of the method: as §1

I-E^d = target: T3, I-E^d (Mus musculus, UniProt P01904+P01915); experiment: MHC binding assay, inhibition of radiolabeled peptide binding, I-E^d
T3 sequence (P01904 26-255): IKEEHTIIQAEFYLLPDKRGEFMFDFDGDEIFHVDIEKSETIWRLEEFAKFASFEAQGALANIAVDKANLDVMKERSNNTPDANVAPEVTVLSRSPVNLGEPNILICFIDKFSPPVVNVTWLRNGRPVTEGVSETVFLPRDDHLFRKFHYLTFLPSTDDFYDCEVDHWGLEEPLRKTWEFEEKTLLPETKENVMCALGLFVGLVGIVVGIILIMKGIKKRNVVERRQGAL
T3 sequence (P01915 27-264 limits assumed): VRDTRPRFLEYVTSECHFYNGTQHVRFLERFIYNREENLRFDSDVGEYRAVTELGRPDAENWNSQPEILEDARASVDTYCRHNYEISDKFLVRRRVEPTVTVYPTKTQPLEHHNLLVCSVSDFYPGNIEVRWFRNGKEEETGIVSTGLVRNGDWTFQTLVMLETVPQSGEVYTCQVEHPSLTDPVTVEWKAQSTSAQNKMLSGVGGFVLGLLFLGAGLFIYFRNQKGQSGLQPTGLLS

splenocytes [1] = assay type: cell-based, mouse; details: for IL-17A or IFNγ responses by ELISpot: 24 hours, 37°C
splenocytes [2] = details: mouse, in vivo
S. aureus = test system: S. aureus; set-up: species or system S. aureus strain 923, a USA300 isolate; mice; details: mouse, in vivo
[3] = test system: tetramer^+ CD44^hi CD4^+ T cells; details: mouse, in vivo
TFH cells = details: mouse, in vivo

## CC[C@H](C)[C@H](NC(=O)[C@H](CCC(=O)O)NC(=O)[C@H](Cc1c[nH]cn1)NC(=O)[C@@H](NC(=O)[C@H](CCCCN)NC(=O)[C@H](Cc1c[nH]c2ccccc12)NC(=O)[C@H](CC(N)=O)NC(=O)[C@@H](NC(=O)[C@H](CCC(=O)O)NC(=O)[C@@H](N)Cc1ccc(O)cc1)C(C)C)[C@@H](C)O)C(=O)N[C@@H](CCCCN)C(=O)N[C@H](C(=O)N[C@@H](CCCCN)C(=O)NCC(=O)N[C@@H](Cc1c[nH]cn1)C(=O)N[C@@H](CC(N)=O)C(=O)O)C(C)C [LkT/C]
I-A^b
  IC50: 17.3 µM
I-A^d
  IC50: 3.21 µM
I-E^d
  IC50: 0.0022 µM

## CC[C@H](C)[C@H](N)C(=O)NCC(=O)NCC(=O)N[C@@H](CC(N)=O)C(=O)NCC(=O)N[C@@H](CO)C(=O)N[C@@H](Cc1ccccc1)C(=O)N[C@@H](CC(N)=O)C(=O)N[C@@H](Cc1ccc(O)cc1)C(=O)N[C@@H](CO)C(=O)N[C@@H](CCCCN)C(=O)N[C@H](C(=O)N[C@H](C(=O)N[C@@H](CO)C(=O)N[C@@H](Cc1ccc(O)cc1)C(=O)N[C@H](C(=O)O)[C@@H](C)O)[C@@H](C)CC)[C@@H](C)O [LukE153–168]
I-A^b
  IC50: 0.586 µM

## CC(C)[C@H](NC(=O)CNC(=O)[C@H](Cc1c[nH]c2ccccc12)NC(=O)[C@@H](N)CCCCN)C(=O)N[C@@H](CCCCN)C(=O)N[C@@H](C)C(=O)N[C@@H](CC(N)=O)C(=O)N[C@@H](CCC(=O)O)C(=O)N[C@@H](Cc1ccccc1)C(=O)N[C@H](C(=O)N[C@H](C(=O)N1CCC[C@H]1C(=O)N[C@@H](CC(=O)O)C(=O)NCC(=O)N[C@@H](CCCCN)C(=O)N[C@@H](CCCCN)C(=O)O)[C@@H](C)O)C(C)C [LukE185–200]
I-A^b
  IC50: 4.05 µM

## LukE: leukotoxin E, His-tagged, purified from E. coli; antigen and vaccine
Splenocytes [1]
  IFNγ response by ELISpot: weaker IFNγ; also recorded: moderate IFNg responses
  IL-17A and IFNγ responses, mice expressing H-2^d compared with H-2^b: significantly stronger IL-17A and IFNγ responses
  IL-17A response by ELISpot: strongest IL-17A responses; also recorded: strong IL-17A responses
  IL-17A or IFNγ responses by ELISpot: minimal IL-17A or IFNγ responses; also recorded: no detectable responses
Splenocytes [2]
  IL-17A and IFNγ responses, vaccination compared with SSTI: stronger IL-17A and IFNγ responses
  LukE-specific IL-17A response after vaccination: no differences in LukE-specific IL-17A responses
S. aureus
  reduction of lesion size compared with control mice: approximately 40%
S. aureus; sc
  protection against dermonecrosis (lesion size) after vaccination: moderately strong protection against dermonecrosis; also recorded: weaker protection
[3]
  LukE-specific tetramer^+ CD44^hi CD4^+ T cells after vaccination: high frequencies; also recorded: strong LukE-specific T cell responses
TFH cells
  LukE-specific TFH cells after vaccination: expanded a population of LukE-specific TFH cells; also recorded: expansion of LukE-specific TFH cells

## LukS-PV: leukocidin S-PV, purified from E. coli, GST removed; sae-regulated antigen
Splenocytes [1]
  IFNγ response by ELISpot: weaker IFNγ; also recorded: moderate IFNg responses
  IL-17A and IFNγ responses, mice expressing H-2^d compared with H-2^b: significantly stronger IL-17A and IFNγ responses
  IL-17A response by ELISpot: strongest IL-17A responses; also recorded: strong IL-17A responses
  IL-17A or IFNγ responses by ELISpot: minimal IL-17A or IFNγ responses; also recorded: no detectable responses
